Activity calls are given as the source filed them. No cut-off for these calls is given here.
Key:
MCF7 [1] = experiment: Antiproliferative activity against human MCF7 cells at 40 uM after 72 hrs by SRB assay; assay type: functional, cell-based
Homo sapiens [2] = species: Homo sapiens; experiment: Antiproliferative activity against human KBVIN cells at 40 uM after 72 hrs by SRB assay; assay type: functional, cell-based
MDA-MB-231 [3] = experiment: Antiproliferative activity against human MDA-MB-231 cells at 40 uM after 72 hrs by SRB assay; assay type: functional, cell-based
KB [4] = experiment: Antiproliferative activity against human KB cells at 40 uM after 72 hrs by SRB assay; assay type: functional, cell-based
A549 [5] = experiment: Antiproliferative activity against human A549 cells at 40 uM after 72 hrs by SRB assay; assay type: functional, cell-based
[6] = Antiproliferative activity against human KBVIN cells after 48 hrs by SRB assay; assay type: functional, cell-based
How it was run: (§1)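 SRB assay. Cell suspensions were seeded at 4000–12 000 cells/well in RPMI-1640 with 2 mM L-glutamine, 25 mM HEPES, 10% FBS, streptomycin and penicillin. Cells were exposed to compounds for 72 h. For the time course, cells were plated 24 h before treatment and then exposed for 24, 48 or 72 h. Cells were fixed in 10% TCA and stained with 0.04% SRB. Bound dye was dissolved in 10 mM Tris and read at 515 nm.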

[7] = Antiproliferative activity against human KBVIN cells after 72 hrs by SRB assay; assay type: functional, cell-based; how it was run: as §1
[8] = Antiproliferative activity against human KBVIN cells after 24 hrs by SRB assay; assay type: functional, cell-based; how it was run: as §1
Homo sapiens [9] = species: Homo sapiens; experiment: Antiproliferative activity against human […] cells at 10 to 100 nM after 48 hrs by SRB assay; assay type: functional, cell-based
A549 [10] = experiment: Antiproliferative activity against human A549 cells after 24 hrs by SRB assay; assay type: functional, cell-based; conditions: A549, 24 h
How it was run: (§2)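 Time-course: cells seeded at 4000–12 000 per well 24 h before compound exposure for 24, 48 or 72 h, as named in the line. Cells then fixed in 10% trichloroacetic acid, stained with 0.04% SRB, and dye solubilized in 10 mM Tris base read at 515 nm. […] Medium RPMI-1640 with 10% FBS.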

MCF7 [11] = experiment: Antiproliferative activity against human MCF7 cells after 24 hrs by SRB assay; assay type: functional, cell-based; conditions: MCF7, 24 h
KB [12] = experiment: Antiproliferative activity against human KB cells after 48 hrs by SRB assay; assay type: functional, cell-based
KB [13] = experiment: Antiproliferative activity against human KB cells after 72 hrs by SRB assay; assay type: functional, cell-based
MDA-MB-231 [14] = experiment: Antiproliferative activity against human MDA-MB-231 cells after 72 hrs by SRB assay; assay type: functional, cell-based; conditions: MDA-MB-231, 72 h
MCF7 [15] = experiment: Antiproliferative activity against human MCF7 cells after 72 hrs by SRB assay; assay type: functional, cell-based; conditions: MCF7, 72 h
MDA-MB-231 [16] = experiment: Cell cycle arrest in human MDA-MB-231 cells assessed as accumulation at sub-G1 phase at 10 times IC50 after 48 hrs by propidium iodide staining based flow cytometry; assay type: functional
How it was run: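 DMSO served as vehicle control and combretastatin A-4 at 0.1 μM as the G2/M-arrest control. Harvested cells were fixed and stained with propidium iodide plus RNase. DNA content was analysed by flow cytometry, and sub-G1 cells were counted. Each experiment was done at least twice.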

Breast carcinoma cell = experiment: Antiproliferative activity against human breast cancer cells at 10 to 100 nM after 48 hrs by SRB assay; assay type: functional, cell-based
Homo sapiens [17] = species: Homo sapiens; experiment: Antiproliferative activity against human non-small cell lung cancer cells at 10 to 100 nM after 48 hrs by SRB assay; assay type: functional
Leukemia cell = experiment: Antiproliferative activity against human leukemia cells at 10 to 100 nM after 48 hrs by SRB assay; assay type: functional, cell-based
Ovarian carcinoma cell = experiment: Antiproliferative activity against human ovarian cancer cells at 10 to 100 nM after 48 hrs by SRB assay; assay type: functional, cell-based
KB [18] = experiment: Antiproliferative activity against human KB cells after 24 hrs by SRB assay; assay type: functional, cell-based
Melanoma cell = experiment: Antiproliferative activity against human melanoma cells at 10 to 100 nM after 48 hrs by SRB assay; assay type: functional, cell-based
MCF7 [19] = experiment: Antiproliferative activity against human MCF7 cells after 48 hrs by SRB assay; assay type: functional, cell-based; conditions: MCF7, 48 h
MDA-MB-231 [20] = experiment: Antiproliferative activity against human MDA-MB-231 cells after 48 hrs by SRB assay; assay type: functional, cell-based; conditions: MDA-MB-231, 48 h
MDA-MB-231 [21] = experiment: Antiproliferative activity against human MDA-MB-231 cells after 24 hrs by SRB assay; assay type: functional, cell-based; conditions: MDA-MB-231, 24 h
A549 [22] = experiment: Antiproliferative activity against human A549 cells after 48 hrs by SRB assay; assay type: functional, cell-based; conditions: A549, 48 h; how it was run: as §2
A549 [23] = experiment: Antiproliferative activity against human A549 cells after 72 hrs by SRB assay; assay type: functional, cell-based; conditions: A549, 72 h; how it was run: as §2
NCI/ADR-RES = experiment: Antiproliferative activity against human NCI-ADR-RES cells after 48 hrs by SRB assay
CNS carcinoma cell = experiment: Antiproliferative activity against human CNS cancer cells at 10 to 100 nM after 48 hrs by SRB assay; assay type: functional, cell-based
Homo sapiens [24] = species: Homo sapiens; experiment: Antiproliferative activity against human renal cancer cells at 10 to 100 nM after 48 hrs by SRB assay; assay type: functional, cell-based
Prostatic carcinoma cell = experiment: Antiproliferative activity against human prostate cancer cells at 10 to 100 nM after 48 hrs by SRB assay; assay type: functional

Row | Compound | Activity (MCF7 [1]) | Activity (Homo sapiens [2]) | Activity (MDA-MB-231 [3]) | Activity (KB [4]) | Activity (A549 [5]) | IC50 [6] [nM] | IC50 [7] [nM] | IC50 [8] [nM] | IC50 (A549 [10]) [nM] | IC50 (MCF7 [11]) [nM] | IC50 (KB [12]) [nM] | IC50 (KB [13]) [nM] | IC50 (MDA-MB-231 [14]) [nM] | IC50 (MCF7 [15]) [nM] | IC50 (KB [18]) [nM] | IC50 (MCF7 [19]) [nM] | IC50 (MDA-MB-231 [20]) [nM] | IC50 (MDA-MB-231 [21]) [nM] | IC50 (A549 [22]) [nM] | IC50 (A549 [23]) [nM] | also measured
1 | C=C[C@H]1[C@H](O[C@@H]2O[C@H](CO)[C@@H](O)[C@H](O)[C@H]2OC(=O)/C=C/c2cc(OC)c(O)c(OC)c2)OC=C2C(=O)N3CCc4cc(O)c(OC)cc4[C@H]3C[C@H]21 | inactive | inactive | inactive | inactive | inactive | – | – | – | – | – | – | – | – | – | – | – | – | – | – | – | –
2 | CC(=O)O[C@H]1C(=O)[C@@]2(C)[C@H]([C@H](OC(=O)c3ccccc3)[C@]3(O)C[C@H](OC(=O)[C@H](O)[C@@H](NC(=O)c4ccccc4)c4ccccc4)C(C)=C1C3(C)C)[C@]1(OC(C)=O)CO[C@@H]1C[C@@H]2O [PACLITAXEL] | – | – | – | – | – | 2880 | 2380 | > 3000 | – | – | – | – | – | – | – | – | – | – | – | – | –
3 | CC[C@H]1CN2CCc3c(cc(OC)c(OC)c3O)[C@@H]2C[C@@H]1C[C@H]1NCCc2c1[nH]c1ccc(O)cc21 | – | – | – | – | – | 11100 | > 10000 | 8900 | 210 | 120 | 150 | 210 | 80 | 210 | 90 | 160 | 80 | 60 | 230 | 280 | Activity (Homo sapiens [9]): Active; Activity (MDA-MB-231 [16]): Active; Activity (Breast carcinoma cell): Active; Activity (Homo sapiens [17]): Active; Activity (Leukemia cell): Active; Activity (Ovarian carcinoma cell): Active; Activity (Melanoma cell): Active; Activity (NCI/ADR-RES): Active; Activity (CNS carcinoma cell): Active; Activity (Homo sapiens [24]): Active; Activity (Prostatic carcinoma cell): Active
4 | C=C[C@H]1[C@H](O[C@@H]2O[C@H](CO)[C@@H](O)[C@H](O)[C@H]2OC(=O)/C=C/c2cc(OC)c(O)c(OC)c2)OC=C2C(=O)N3CCc4cc(O)c(O)cc4[C@H]3C[C@H]21 | inactive | inactive | inactive | inactive | inactive | – | – | – | – | – | – | – | – | – | – | – | – | – | – | – | –
5 | COc1cccc2c1C(=O)c1c(O)c3c(c(O)c1C2=O)C[C@@](O)(C(=O)CO)C[C@@H]3O[C@H]1C[C@H](N)[C@H](O)[C@H](C)O1 [DOXORUBICIN] | – | – | – | – | – | > 1000 | > 1000 | > 1000 | – | – | 340 | 220 | – | – | 820 | – | – | – | – | – | –
6 | CC[C@H]1CN2CCc3cc(O)c(OC)cc3[C@@H]2C[C@@H]1C[C@H]1NCCc2c1[nH]c1ccc(O)cc21 | – | – | – | – | – | > 10000 | > 10000 | > 10000 | 360 | 250 | 470 | 620 | 220 | 380 | 290 | 270 | 230 | 190 | 300 | 620 | –

Reference: ChEMBL document CHEMBL4196149, “Antiproliferative Alkaloids from Alangium longiflorum, an Endangered Tropical Plant Species” (J Nat Prod, 2018)
